A short description of test [1]: Tested for inhibition of copper induced lipid peroxidation in human low density lipoproteins (LDL). The test is classed as functional. The essentials: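 LDL isolated by ultracentrifugation from pooled plasma of healthy normolipidemic human donors. Oxidation driven by copper for 3 h at 24 °C. Compounds in DMSO added just before oxidation, at 10 concentrations from 10^-7 to 10^-3 M, in duplicate. TBARS measured by the Yagi method. IC50 by linear regression; also given as an activity ratio versus probucol.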

A short description of test [2]: Activity ratio versus Probucol in lipid peroxidation. The class given is functional. The essentials:
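LDL isolated by ultracentrifugation from pooled plasma of healthy normolipidemic human donors. Compounds were added in DMSO just before copper-induced oxidation (3 h, 24 °C). Ten concentrations from 10^-7 to 10^-3 M were tested in duplicate. Read-out was TBARS inhibition (Yagi method), and IC50 came from linear regression. Activity was expressed as a ratio versus probucol to correct for LDL batch variation.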

Test [3] deals with Endothelial cell. As to the kind of experiment: Inhibitory concentration against 15-lipoxygenase, by inhibiting 15-HETE production by human umbilical vein endothelial cells (HUVEC) stimulated by calcium ionophore A 23187 at concentration of 10e-5 M. The class given is cell-based. The procedure, abridged:
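HUVEC (isolated) preincubated 15 min at 37 °C with compound at 10^-5 M in DMSO, in triplicate; stimulated with calcium ionophore A 23187 (5 × 10^-6 M in DMSO).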

For test [4], the species on record is Rattus norvegicus. As to the kind of experiment: Inhibitory concentration against KCL-induced rat thoracic contraction. The class given is functional. The essentials:
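Isolated rat aorta contracted with hyperpotassic solution (KCl 60 mM). Inhibition of contraction measured at eight concentrations, 10^-8 to 3 × 10^-5 M, each in duplicate, on two separate preparations. IC50 obtained from the concentration-response curve by linear regression. Flunarizine as reference.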

The species named for test [5] is Bos taurus. The test is described as follows: Inhibitory concentration against protection of bovine endothelial cells against cytotoxicity of oxidised LDL. The class given is functional. Conditions: Endothelial cell. The essentials:
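Cells kept 48 h in the presence of oxidized LDL, washed twice with PBS. Viability read by MTT (250 µg mL^-1 in phenol red-free RPMI, 2 h, 37 °C), solubilized in DMSO, OD 540 nm, expressed as % of cells grown without oxidized LDL. Six concentrations, five assays each; IC50 by linear regression.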

For `COc1ccc2[nH]c(C(=O)Nc3ccccc3)cc2c1`, the midpoint of inhibition in test [1], the IC50, lay at 0.9 µM. In addition, the Ratio in test [2] was 2.2.
Turning to `COc1ccc2c(c1)cc(C(=O)N(C)c1ccccc1)n2C`, 90 µM corresponded to half-maximal inhibition in test [1] (IC50). Also, the Ratio in test [2] is 0.02.
Regarding `CN(C(=O)c1cc2cc(O)ccc2[nH]1)c1ccccc1`, in test [1], the IC50 (commonly the concentration at which inhibition is half-maximal) came out at 1 µM. For the same molecule, the Ratio in test [2] is 1.
For `CCCCCCN(C(=O)c1cc2cc(O)ccc2n1C)c1ccccc1` the same measures were 0.2 µM and 5.
For `CCCCCCN(C(=O)c1cc2cc(O)ccc2[nH]1)c1ccccc1` the same measures were 0.1 µM and 10.
`CN(C(=O)c1cc2cc(O)ccc2n1C)c1cccc(Br)c1` showed an IC50 in test [1] of 0.8 µM. Also, in test [2], the Ratio worked out at 2.5.
`CCSc1ccc2c(c1)c1c(n2C)CCCC1` had an IC50 in test [1] of 20 µM. Moreover, the Ratio in test [2] came out at 0.1.
`O=C(Nc1ccccc1)c1cc2cc(O)ccc2[nH]1`: the IC50 in test [1] was found to be 1 µM. The Ratio in test [2] amounted to 3.
The molecule `COc1cc(NC(=O)c2cc3cc(O)ccc3[nH]2)cc(OC)c1OC` showed an IC50 in test [1] of 0.8 µM. The Ratio in test [2] worked out at 3.8.
The molecule `Cn1c(C(=O)Nc2ccccc2)cc2cc(O)ccc21` registered an IC50 in test [1] of 0.9 µM. The Ratio in test [2] stood at 0.3.
On to `CN(C(=O)c1cc2cc(O)ccc2n1C)c1ccccc1`, for which, in test [1], half-maximal inhibition (IC50) was put at 0.2 µM. In addition, in test [2], the Ratio was determined as 10.
As to `Cn1c2c(c3cc(O)ccc31)CCCCCC2`, in test [1], it took 0.1 µM to reach half-maximal inhibition (IC50). Moreover, the Ratio in test [2] stood at 10.
`Cn1c2c(c3cc(O)ccc31)CCCCC2` returned a concentration for half-maximal inhibition (IC50) in test [1] of 0.1 µM. Also, the inhibition (as a rule, the share of the control response that was lost under treatment) in test [3] turned out to be 62%.
`COc1cccc(N(C)C(=O)c2cc3cc(OC)ccc3n2C)c1` gave a 50% inhibitory concentration (IC50) in test [1] of 200 µM. Moreover, the Ratio in test [2] worked out at 0.01.
In the case of `Cn1c2c(c3cc(O)ccc31)CCCC2`, in test [1], the IC50 amounted to 0.6 µM. Also, the Ratio in test [2] amounted to 3.
For the molecule `CCCCCCCCN(C(=O)c1cc2cc(SCC)ccc2[nH]1)c1ccccc1`, in test [1], the IC50 was determined as 100 µM. Besides, the Ratio in test [2] turned out to be 0.03.
Consider `CCCCCCCCN(C(=O)c1cc2cc(O)ccc2[nH]1)c1ccccc1`, for which the 50% inhibitory concentration (IC50) in test [1] worked out at 10 µM. Also, the Ratio in test [2] was found to be 0.3.
The molecule `COc1ccc(CN2CCN(C(=O)c3cc4cc(O)ccc4[nH]3)CC2)c(OC)c1OC` displayed an IC50 in test [1] of 5 µM. In test [2], the Ratio was 1.
For the molecule `CCCCN(C(=O)c1cc2cc(O)ccc2n1C)c1ccccc1`, inhibition in test [1] was half-maximal at 1 µM (IC50). Moreover, the Ratio in test [2] is 3.
Regarding `Oc1ccc2[nH]c3c(c2c1)CCCCCC3`, 0.5 µM corresponded to half-maximal inhibition in test [1] (IC50). Besides, the Ratio in test [2] was 2.
`COc1ccc2[nH]c(C(=O)N(C)c3ccccc3)cc2c1` came in with an IC50 in test [1] of over 1000 µM. Also, the Ratio in test [2] was under 0.001.
`CN(C(=O)c1cc2cc(O)ccc2n1C)c1cccc(Cl)c1` yielded a 50% inhibitory concentration (IC50) in test [1] of under 0.1 µM. Also, the Ratio in test [2] is over 20.
In turn, `Cn1c(C(=O)Nc2cccc(Cl)c2)cc2cc(O)ccc21` had an IC50 in test [1] of 1 µM. Further, the Ratio in test [2] is 0.8.
Consider `CN(C(=O)c1cc2cc(O)ccc2n1C)c1cccc(C(F)(F)F)c1`, for which the IC50 in test [1] turned out to be 1 µM. Further, the Ratio in test [2] worked out at 0.5.
As for `COc1ccc2[nH]c3c(c2c1)CCCC3`, in test [1], the midpoint of inhibition, the IC50, lay at 1 µM. The Ratio in test [2] turned out to be 3.
As for `Cn1c(C(=O)N2CCN(C(c3ccc(F)cc3)c3ccc(F)cc3)CC2)cc2cc(O)ccc21`, the IC50 in test [1] amounted to 0.6 µM; in test [4], 1.5 µM; in test [5] it was 0.14 µM. In addition, the Ratio in test [2] is 5.
As to `CC(C)(Sc1cc(C(C)(C)C)c(O)c(C(C)(C)C)c1)Sc1cc(C(C)(C)C)c(O)c(C(C)(C)C)c1` [PROBUCOL], the IC50 in test [1] came out at 5 µM. This counts as single-digit micromolar.
